Screens (PubChem BioAssay)
NPR2 activator: GC-B (human) receptor activation. P20594. HEK293-GC-B cells, CNP EC30, cGMP TR-FRET; 0% at EC30 CNP, 100% saturating CNP. activation, % at 10 µM. 0.11% of 370,000 active. AID 1920062;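 active = activation at 10 µM reaching about 35% in either raw or pattern-adjusted values, limit read from the data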
Arr AP2 block: human beta-arrestin and AP2 interaction inhibition | FITC-arrestin peptide / GST-AP2 beads, flow cytometry; AP2 beta2 appendage carries R879A mutation | inhibition, % at 10 µM | 0.31% of 340,000 active;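 active = inhibition above a set limit, near 3 SD of compounds lacking own fluorescence, cut at about 54% in these data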;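 note: plate controls were DMSO wells for no effect and 5 µM unlabelled arrestin peptide for full effect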
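System: GST-AP2 R879A bound to glutathione beads, E. coli-expressed. Also added: 50 nM FITC-arrestin peptide. Schedule: compound with beads 12 min RT, then probe 1 h RT. Signal: bead flow cytometry, FITC channel. Read-out basis: percent response.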
GalR3 antag: blocks the human galanin receptor 3. O60755. HEK293 GalR3-CNG cAMP membrane potential fluorescence; galR3 body fused to GalR1 C-terminus. inhibition, % at 3 µM. 0.44% of 360,000 active;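 active = inhibition above the screen-wide average plus 3 SD, cut at about 13% in these data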;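 note: forskolin and galanin both at EC90 stimulate the cells; cAMP rise reported by CNG channel membrane potential dye signal; 0% = forskolin plus galanin with DMSO and 100% = forskolin alone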
GC-A act: GC-A (human) enzyme activation. P16066. HEK293 GC-A cells, cGMP TR-FRET, EC30 ANP; 0% at EC30 ANP, 100% saturating ANP. 0.14% of 370,000 active. activation, % at 10 µM. AID 1671463; in the data active = activation above about 40%
Arr-AP2 CP1: inhibitors of human beta-arrestin and AP2 interaction. shares compounds with Arr AP2 block. GST-AP2 beads, FITC arrestin peptide binding, flow cytometry; GST-fused beta2-adaptin appendage, R879A mutant. inhibition, % at 10 µM. 2% of 1,300 active. AID 504908;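 active = inhibition above a set limit, roughly 3 SD of non-fluorescent compound noise, cut at about 38% in these data; inactive = inhibition at or below that limit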;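 note: loss of bead fluorescence from 50 nM FITC arrestin peptide bound to appendage; 0% = negative control wells and 100% = excess unlabelled arrestin peptide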
Target sequence (P63010 whole entry, looked up, the tested form may be a part, one chain of several): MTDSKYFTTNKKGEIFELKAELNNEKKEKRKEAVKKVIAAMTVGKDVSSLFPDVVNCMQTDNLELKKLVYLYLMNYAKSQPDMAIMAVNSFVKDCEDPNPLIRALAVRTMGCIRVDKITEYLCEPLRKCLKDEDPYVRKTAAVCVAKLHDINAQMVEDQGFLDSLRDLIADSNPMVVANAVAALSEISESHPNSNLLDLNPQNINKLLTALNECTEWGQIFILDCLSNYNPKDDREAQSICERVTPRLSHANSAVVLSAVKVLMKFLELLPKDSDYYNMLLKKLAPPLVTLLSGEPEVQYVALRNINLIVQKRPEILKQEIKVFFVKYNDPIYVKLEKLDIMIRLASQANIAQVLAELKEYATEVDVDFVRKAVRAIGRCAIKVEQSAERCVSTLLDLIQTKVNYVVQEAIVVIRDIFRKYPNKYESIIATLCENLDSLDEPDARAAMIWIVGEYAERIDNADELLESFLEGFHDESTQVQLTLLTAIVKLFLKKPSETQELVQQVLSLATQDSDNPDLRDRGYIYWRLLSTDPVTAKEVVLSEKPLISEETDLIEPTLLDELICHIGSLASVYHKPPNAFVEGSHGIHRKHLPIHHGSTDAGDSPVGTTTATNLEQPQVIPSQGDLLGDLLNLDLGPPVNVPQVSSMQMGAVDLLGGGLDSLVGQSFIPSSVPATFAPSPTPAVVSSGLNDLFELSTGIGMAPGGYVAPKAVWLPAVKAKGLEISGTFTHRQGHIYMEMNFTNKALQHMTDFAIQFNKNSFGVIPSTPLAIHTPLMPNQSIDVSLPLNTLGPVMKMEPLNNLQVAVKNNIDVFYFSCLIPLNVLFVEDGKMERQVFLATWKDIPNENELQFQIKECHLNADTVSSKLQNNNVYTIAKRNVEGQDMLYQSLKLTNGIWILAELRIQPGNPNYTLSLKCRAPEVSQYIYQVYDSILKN
GST GSH counter: GST-GSH bead binding interference, counter-screen | 2% of 1,300 active | AID 588338 | GST-fluorescein binding to GSH beads, fluorescence | shares compounds with Arr AP2 block | inhibition, % at 10 µM;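 active = inhibition above 50%, about 3 SD of the inhibition seen with non-fluorescent compounds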;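 note: fluorescein maleimide labelled GST captured on 4 micron glutathione beads; higher means more loss of bead fluorescence from quenching or blocked binding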
Starred values were filed as active, the others as inactive. The list is not random: actives were taken first. Their share in the collection is about 0.94%.

How did CCc1ccccc1NC(=O)Nc1cccn(Cc2ccc(F)cc2)c1=O do in these assays?
NPR2 activator: 1; Arr AP2 block: 58*; GalR3 antag: 0; GC-A act: 1; Arr-AP2 CP1: -5; GST GSH counter: -12

How did CCN(C(=O)C1CCCN(c2nnc(-n3cccc3)s2)C1)c1ccccc1C (centres undefined) do in these assays?
NPR2 activator: -9; GC-A act: -13

What do the screens show for `CCc1ccc(S(=O)(=O)Nc2c(C)n(C)n(-c3ccccc3)c2=O)cc1`?
NPR2 activator: 3; Arr AP2 block: 4; GalR3 antag: -6; GC-A act: 5

Results for CC(C)Nc1nnc(SC(C)C(=O)Nc2ccc(Cl)cn2)s1 (centres undefined) ?
NPR2 activator: 2; Arr AP2 block: 55*; GalR3 antag: -7; GC-A act: -1; Arr-AP2 CP1: 0; GST GSH counter: 5

How did CCCN(C(=O)C1CCCN(c2ncnc3c2nc2n3CCCCC2)C1)c1ccccc1C (centres undefined) do in these assays?
NPR2 activator: -6; GalR3 antag: 0; GC-A act: -6

How did CC(C)CCNC(=O)CCn1nc(-c2ccc(Cl)cc2)ccc1=O do in these assays?
NPR2 activator: -5; Arr AP2 block: -10; GalR3 antag: -8; GC-A act: -15

What do the screens show for `O=C(c1cnn2c(C(F)(F)F)cc(-c3ccccc3)nc12)N1CCCc2ccccc21`?
NPR2 activator: -7; Arr AP2 block: -10; GalR3 antag: -5; GC-A act: -5; Arr-AP2 CP1: -8; GST GSH counter: -4

How did COc1ccccc1N1CCN(C(=O)COc2cccc(C)c2C)CC1 do in these assays?
NPR2 activator: -2; Arr AP2 block: 61*; GalR3 antag: -5; GC-A act: -5; Arr-AP2 CP1: -10; GST GSH counter: -2

What do the screens show for `O=C(NC1CCN(Cc2ccccc2)CC1)c1cccc(S(=O)(=O)Nc2ccc(Br)cc2)c1`?
NPR2 activator: -1; Arr AP2 block: 35; GalR3 antag: -8; GC-A act: -4

How did Cc1ccccc1C(=O)NC1CCCCN(Cc2ccc(Cl)cc2)C1=O (centres undefined) do in these assays?
NPR2 activator: 8; GC-A act: -2

Results for CCOc1ccc(/C=C2\CCC(C3CCCC3)C2=O)cc1OC (centres undefined) ?
NPR2 activator: -1; Arr AP2 block: 59*; GalR3 antag: -2; GC-A act: 6; Arr-AP2 CP1: 12; GST GSH counter: -3

Results for COc1ccc(-c2noc(CCCC(=O)N3CCN(c4cc(C)ccc4C)CC3)n2)cc1 ?
NPR2 activator: 2; Arr AP2 block: 3; GalR3 antag: -9; GC-A act: -1

What do the screens show for `COCCN(C(=O)COC(=O)/C(=C/c1ccccc1)NC(C)=O)c1c(N)n(Cc2ccccc2)c(=O)[nH]c1=O`?
NPR2 activator: -2; Arr AP2 block: 59*; GalR3 antag: 1; GC-A act: 1; Arr-AP2 CP1: 10; GST GSH counter: -1

What do the screens show for `Cc1cc(Oc2cccc3c2S(=O)(=O)N([C@H](C)c2ccccc2)C[C@@H](COCc2ccccc2)O3)cc(C)c1C`?
NPR2 activator: -11; GalR3 antag: -4; GC-A act: -6

How did COc1cccc(/C=N/NC(=O)COc2cccc3cccnc23)c1O do in these assays?
NPR2 activator: 0; Arr AP2 block: 60*; GalR3 antag: 3; GC-A act: -1; Arr-AP2 CP1: -11; GST GSH counter: -1

What do the screens show for `O=C(COc1ccccc1C(=O)NCc1ccccc1)Nc1ccc(I)cc1`?
NPR2 activator: -9; GC-A act: -9

What do the screens show for `COc1ccc(-c2nc(CS(=O)CC(=O)NC3CCC(C)CC3)c(C)o2)cc1OC` (centres undefined)?
NPR2 activator: -2; Arr AP2 block: 54*; GalR3 antag: -6; GC-A act: -4; Arr-AP2 CP1: -11; GST GSH counter: 0

Results for COc1cc(C(=O)Nc2cc(Cl)ccc2-n2cncn2)ccc1OC(F)F ?
NPR2 activator: -6; Arr AP2 block: 25; GalR3 antag: -1; GC-A act: 3

How did O=C(Nc1cccnc1Cl)c1noc2c1CCc1ccccc1-2 do in these assays?
NPR2 activator: -11; Arr AP2 block: 55*; GalR3 antag: -3; GC-A act: -5; Arr-AP2 CP1: 10; GST GSH counter: -16

How did CC1=C(C(=O)N2CCOCC2)C(c2c(C)cc(C)cc2C)NC(=S)N1 (centres undefined) do in these assays?
NPR2 activator: 6; Arr AP2 block: 17; GalR3 antag: -3; GC-A act: 1

What do the screens show for `CN(C)S(=O)(=O)c1ccc(Cl)c(NC(=O)COC(=O)C2CSC3(C)CCC(=O)N23)c1` (centres undefined)?
NPR2 activator: 1; Arr AP2 block: 25; GalR3 antag: -10; GC-A act: -1; Arr-AP2 CP1: 1; GST GSH counter: 12

Results for NC(=O)c1cnn2c(-c3cccc(C(F)(F)F)c3)ccnc12 ?
NPR2 activator: -21; Arr AP2 block: 68*; GalR3 antag: -5; GC-A act: -33; Arr-AP2 CP1: -11; GST GSH counter: -4

Results for COc1ccc(C(=O)Nc2ccc(N3CCN(C)CC3)cc2)cc1OC ?
NPR2 activator: 1; Arr AP2 block: 65*; GalR3 antag: -3; GC-A act: -10; Arr-AP2 CP1: 4; GST GSH counter: 4

What do the screens show for `CC12CCC(=O)N1C(C(=O)OCC(=O)Nc1ccc(Cl)c(Cl)c1)CS2` (centres undefined)?
NPR2 activator: -5; Arr AP2 block: -10; GalR3 antag: -6; GC-A act: -7; Arr-AP2 CP1: 5; GST GSH counter: -5

How did COC(=O)C1=C(C)N(Cc2ccc(F)cc2)C(=S)NC1c1cccc(Br)c1 (centres undefined) do in these assays?
NPR2 activator: -6; GalR3 antag: -7; GC-A act: -2

What do the screens show for `CC1(C)CC(=O)C2=C(C1)NC(Nc1nc3ccccc3o1)=NC21CCCC1`?
NPR2 activator: -3; Arr AP2 block: 1; GalR3 antag: -6; GC-A act: 0

Results for CC(=O)Nc1ccc(NC(=O)CSc2nnc(C)n2-c2ccccc2)cc1 ?
NPR2 activator: 1; Arr AP2 block: 60*; GalR3 antag: -10; GC-A act: 5; Arr-AP2 CP1: -1; GST GSH counter: -3

How did COc1ccccc1N1CCN(C(=O)CSc2ncnc3scc(-c4ccccc4)c23)CC1 do in these assays?
NPR2 activator: -1; Arr AP2 block: 60*; GalR3 antag: -3; GC-A act: -3; Arr-AP2 CP1: 5; GST GSH counter: 2

Results for O=C(Nc1ccc(CN2CCS(=O)(=O)CC2)cc1)c1ccc(C(F)(F)F)cc1 ?
NPR2 activator: -2; Arr AP2 block: 11; GalR3 antag: -1; GC-A act: 4
